Measured values from ChEMBL document CHEMBL4000163, “Pyrazole derived ultra-short antimicrobial peptidomimetics with potent anti-biofilm activity” (Eur J Med Chem, 2017).
Values after ≈ are worked out from the molar mass of the structure shown. Active and inactive are the calls of the source. No cut-off for these calls is given here.

Columns and labels:
[1] = tested on: Escherichia coli; test: Antimicrobial activity against Escherichia coli KCTC 1682 incubated for 18 to 20 hrs by broth microdilution assay; assay type: functional; conditions: read-out: MIC100
Outline: (§1)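 Broth microdilution in 1% peptone. Inoculum was 2 × 10⁶ CFU/mL mixed 1:1 with serial 2-fold peptide dilutions and incubated 18–20 h at 37 °C. Growth was read as absorbance at 600 nm; MIC is the lowest peptide concentration giving 100% growth inhibition.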

[2] = tested on: Pseudomonas aeruginosa; test: Antimicrobial activity against Pseudomonas aeruginosa KCTC 1637 incubated for 18 to 20 hrs by broth microdilution assay; assay type: functional; conditions: read-out: MIC100; outline: as §1
[3] = tested on: Staphylococcus epidermidis; test: Antimicrobial activity against Staphylococcus epidermidis KCTC 1917 incubated for 18 to 20 hrs by broth microdilution assay; assay type: functional; conditions: read-out: MIC100; outline: as §1
[4] = tested on: Staphylococcus aureus; test: Antimicrobial activity against Staphylococcus aureus KCTC 1621 incubated for 18 to 20 hrs by broth microdilution assay; assay type: functional; conditions: read-out: MIC100; outline: as §1
[5] = Therapeutic index, ratio of MHC for sheep RBC to MIC for Staphylococcus epidermidis KCTC 1917
[6] = Therapeutic index, ratio of MHC for sheep RBC to MIC for Staphylococcus aureus KCTC 1621
[7] = tested on: Enterococcus faecium; test: Antibacterial activity against vancomycin-resistant Enterococcus faecium ATCC 51559 after 18 to 20 hrs by broth microdilution assay; assay type: functional; conditions: read-out: MIC100
Outline: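 Broth microdilution in 1% peptone: bacteria at 2 × 10⁶ CFU/mL mixed 1:1 with serial 2-fold peptide dilutions, 18-20 h at 37 °C; growth read as absorbance at 600 nm. MIC taken as lowest concentration giving 100% growth inhibition.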

[8] = tested on: Escherichia coli; test: Induction of outer membrane permeabilization in Escherichia coli KCTC 1682 assessed as NPN uptake by spectrofluorophotometric analysis; assay type: functional
Outline: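 E. coli KCTC 1682 at OD600 0.05 in 5 mM HEPES pH 7.2 with 5 mM KCN; NPN 10 µM final, background fluorescence recorded (ex 350, em 420 nm). Peptide aliquots at various concentrations added and fluorescence followed over time until no further rise.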

[9] = tested on: Escherichia coli; test: Induction of inner membrane permeabilisation in Escherichia coli ML-35 assessed as ONPG hydrolysis up to 30 ug/ml by beta-galactosidase enzyme coupled spectrophotometric analysis; assay type: functional
Outline: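 E. coli ML-35 (constitutive cytoplasmic β-galactosidase, lactose permease-deficient) washed and resuspended to OD600 0.5 in 10 mM sodium phosphate pH 7.4, 100 mM NaCl, with 1.5 mM ONPG. o-Nitrophenol release tracked spectrophotometrically over time after peptide addition at various concentrations.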

[10] = tested on: Staphylococcus aureus; test: Induction of cytoplasmic membrane depolarization in Staphylococcus aureus KCTC 1621 assessed as loss of membrane potential after 1 hr by DiSC3(5) dye based fluorescence assay; assay type: functional
[11] = tested on: Escherichia coli; test: Antimicrobial activity against Escherichia coli KCTC 1682 using 4 hrs trypsin incubated compound measured after overnight incubation by radial diffusion assay; assay type: functional
Outline: (§2)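 Radial diffusion: mid-log cells (2×10^6 CFU/ml in LB) in 0.7% agarose. Peptide stock (10 mg/mL) added to trypsin in PBS (0.2 µg/mL), 4 h at 37 °C, stopped by liquid-nitrogen freezing; 10 µL on paper discs on the plates, overnight at 37 °C. Clearance-zone diameters measured.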

[12] = tested on: Staphylococcus aureus; test: Antimicrobial activity against Staphylococcus aureus KCTC 1621 using 4 hrs trypsin incubated compound measured after overnight incubation by radial diffusion assay; assay type: functional; outline: as §2
[13] = Therapeutic index, ratio of MHC for sheep RBC to geometric mean of MICs for four bacterial strains
[14] = as above; remark: listed apart in the source
[15] = tested on: Pseudomonas aeruginosa; test: Potency index, ratio of LL-37 MIC100 to compound MIC100 for Pseudomonas aeruginosa KCTC 1637; assay type: functional
[16] = tested on: Staphylococcus aureus; test: Potency index, ratio of LL-37 MIC100 to compound MIC100 for Staphylococcus aureus KCTC 1621; assay type: functional
[17] = tested on: Staphylococcus aureus; test: Potency index, ratio of melittin MIC100 to compound MIC100 for Staphylococcus aureus KCTC 1621; assay type: functional
[18] = tested on: Pseudomonas aeruginosa; test: Potency index, ratio of melittin MIC100 to compound MIC100 for Pseudomonas aeruginosa KCTC 1637; assay type: functional
[19] = tested on: Pseudomonas aeruginosa; test: Antibiofilm activity against multidrug-resistant Pseudomonas aeruginosa CCARM 2095 after 24 hrs by crystal violet staining based method; assay type: functional; conditions: CCARM 2095, 24 h
Outline: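 MDRPA 2095 (1×10^6 cfu/mL) in MHB with 0.2% glucose, 24 h at 37 °C with or without peptide (2-fold dilutions, 1-64 µg/mL), six wells each. Wells washed with PBS, methanol-fixed, stained with 0.1% crystal violet 5 min, stain resolubilized in 95% ethanol, absorbance at 600 nm.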

## CCC(CC)Cn1cc(N)c(C(=O)N[C@@H](CCCNC(=N)N)C(N)=O)n1
[1]
  MIC: > 64 µg/mL
[2]
  MIC: > 64 µg/mL
[3]
  MIC: > 64 µg/mL
[4]
  MIC: > 64 µg/mL

## CC[C@H](C)[C@H](NC(=O)CN)C(=O)NCC(=O)N[C@@H](C)C(=O)N[C@H](C(=O)N[C@@H](CC(C)C)C(=O)N[C@@H](CCCCN)C(=O)N[C@H](C(=O)N[C@@H](CC(C)C)C(=O)N[C@H](C(=O)N[C@H](C(=O)NCC(=O)N[C@@H](CC(C)C)C(=O)N1CCC[C@H]1C(=O)N[C@@H](C)C(=O)N[C@@H](CC(C)C)C(=O)N[C@H](C(=O)N[C@@H](CO)C(=O)N[C@@H](Cc1c[nH]c2ccccc12)C(=O)N[C@H](C(=O)N[C@@H](CCCCN)C(=O)N[C@@H](CCCNC(=N)N)C(=O)N[C@@H](CCCCN)C(=O)N[C@@H](CCCNC(=N)N)C(=O)N[C@@H](CCC(N)=O)C(=O)N[C@@H](CCC(N)=O)C(N)=O)[C@@H](C)CC)[C@@H](C)CC)[C@@H](C)O)[C@@H](C)O)C(C)C)C(C)C [MELITTIN]
[5]
  TI: 0.5
[6]
  TI: 0.5
[7]
  MIC: 16 µg/mL (≈ 5.62 µM)
[8]
  Activity: Dose-dependent effect
[9]
  Activity: Active
[10]
  Activity: Active
[11]
  Activity: inactive
[12]
  Activity: inactive
[13]
  TI: 0.5
[14]
  TI: 0.5

## N=C(N)NCCC[C@H](NC(=O)c1nn(CCc2cccc3ccccc23)cc1N)C(N)=O
[1]
  MIC: > 64 µg/mL
[2]
  MIC: > 64 µg/mL
[3]
  MIC: > 64 µg/mL
[4]
  MIC: > 64 µg/mL

## N=C(N)NCCC[C@H](NC(=O)c1nn(CCC(c2ccccc2)c2ccccc2)cc1NC(=O)[C@@H](N)CCCNC(=N)N)C(N)=O
[1]
  MIC: > 64 µg/mL
[2]
  MIC: 8 µg/mL (≈ 12.6 µM)
[3]
  MIC: > 64 µg/mL
[4]
  MIC: 8 µg/mL (≈ 12.6 µM)
[15]
  Ratio: 4 - 8
[16]
  Ratio: 4 - 8
[17]
  Ratio: 2 - 4
[18]
  Ratio: 2 - 4

## N=C(N)NCCC[C@H](NC(=O)c1nn(CCc2cccc3ccccc23)cc1NC(=O)[C@@H](N)CCCNC(=N)N)C(N)=O
[1]
  MIC: > 64 µg/mL
[2]
  MIC: > 64 µg/mL
[3]
  MIC: > 64 µg/mL
[4]
  MIC: 32 µg/mL (≈ 54 µM)

## N=C(N)NCCC[C@H](NC(=O)c1nn(CCC(c2ccccc2)c2ccccc2)cc1NC(=O)[C@H](CCCNC(=N)N)NC(=O)c1nn(CCC(c2ccccc2)c2ccccc2)cc1NC(=O)[C@H](CCCNC(=N)N)NC(=O)c1nn(CCC(c2ccccc2)c2ccccc2)cc1N)C(N)=O
[1]
  MIC: 64 µg/mL (≈ 45.9 µM)
[2]
  MIC: > 64 µg/mL
[3]
  MIC: 64 µg/mL (≈ 45.9 µM)
[4]
  MIC: 32 µg/mL (≈ 22.9 µM)

## N=C(N)NCCC[C@H](NC(=O)c1nn(CCc2cccc3ccccc23)cc1NC(=O)[C@H](CCCNC(=N)N)NC(=O)c1nn(CCc2cccc3ccccc23)cc1NC(=O)[C@@H](N)CCCNC(=N)N)C(N)=O
[1]
  MIC: 32 µg/mL (≈ 31.6 µM)
[2]
  MIC: 8 µg/mL (≈ 7.9 µM)
[3]
  MIC: 32 µg/mL (≈ 31.6 µM)
[4]
  MIC: 4 µg/mL (≈ 3.95 µM)

## N=C(N)NCCC[C@H](NC(=O)c1nn(CCC(c2ccccc2)c2ccccc2)cc1N)C(N)=O
[1]
  MIC: > 64 µg/mL
[2]
  MIC: 32 µg/mL (≈ 67.1 µM)
[3]
  MIC: > 64 µg/mL
[4]
  MIC: > 64 µg/mL

## N=C(N)NCCC[C@H](NC(=O)c1nn(CCCc2ccccc2)cc1N)C(N)=O
[1]
  MIC: > 64 µg/mL
[2]
  MIC: > 64 µg/mL
[3]
  MIC: > 64 µg/mL
[4]
  MIC: > 64 µg/mL

## N=C(N)NCCC[C@H](NC(=O)c1nn(CCC(c2ccccc2)c2ccccc2)cc1NC(=O)[C@H](CCCNC(=N)N)NC(=O)c1nn(CCC(c2ccccc2)c2ccccc2)cc1N)C(N)=O
[1]
  MIC: 32 µg/mL (≈ 34.2 µM)
[2]
  MIC: 32 µg/mL (≈ 34.2 µM)
[3]
  MIC: 32 µg/mL (≈ 34.2 µM)
[4]
  MIC: 8 µg/mL (≈ 8.55 µM)

## N=C(N)NCCC[C@H](NC(=O)c1nn(CCc2cccc3ccccc23)cc1NC(=O)[C@H](CCCNC(=N)N)NC(=O)c1nn(CCc2cccc3ccccc23)cc1NC(=O)[C@H](CCCNC(=N)N)NC(=O)c1nn(CCc2cccc3ccccc23)cc1N)C(N)=O
[1]
  MIC: > 64 µg/mL
[2]
  MIC: > 64 µg/mL
[3]
  MIC: 64 µg/mL (≈ 50.2 µM)
[4]
  MIC: 8 µg/mL (≈ 6.27 µM)

## N=C(N)NCCC[C@@H]1NC(=O)c2nn(CCC(c3ccccc3)c3ccccc3)cc2NC(=O)CSCC(C(N)=O)NC(=O)[C@H](CCCNC(=N)N)NC(=O)c2nn(CCC(c3ccccc3)c3ccccc3)cc2NC1=O (some centres not stated)
[1]
  MIC: > 64 µg/mL
[2]
  MIC: > 64 µg/mL
[3]
  MIC: 64 µg/mL (≈ 59.3 µM)
[4]
  MIC: 16 µg/mL (≈ 14.8 µM)

## N=C(N)NCCC[C@H](NC(=O)c1nn(CCCc2ccccc2)cc1NC(=O)[C@@H](N)CCCNC(=N)N)C(N)=O
[1]
  MIC: > 64 µg/mL
[2]
  MIC: > 64 µg/mL
[3]
  MIC: > 64 µg/mL
[4]
  MIC: 64 µg/mL (≈ 115 µM)

## CCC(CC)Cn1cc(NC(=O)[C@@H](N)CCCNC(=N)N)c(C(=O)N[C@@H](CCCNC(=N)N)C(N)=O)n1
[1]
  MIC: > 64 µg/mL
[2]
  MIC: > 64 µg/mL
[3]
  MIC: > 64 µg/mL
[4]
  MIC: > 64 µg/mL

## CC[C@H](C)[C@H](NC(=O)[C@H](CCCCN)NC(=O)[C@H](CCC(=O)O)NC(=O)[C@H](CCCCN)NC(=O)[C@H](CO)NC(=O)[C@H](CCCCN)NC(=O)[C@H](CCCNC(=N)N)NC(=O)[C@H](Cc1ccccc1)NC(=O)[C@H](Cc1ccccc1)NC(=O)[C@H](CC(=O)O)NC(=O)CNC(=O)[C@H](CC(C)C)NC(=O)[C@@H](N)CC(C)C)C(=O)NCC(=O)N[C@@H](CCCCN)C(=O)N[C@@H](CCC(=O)O)C(=O)N[C@@H](Cc1ccccc1)C(=O)N[C@@H](CCCCN)C(=O)N[C@@H](CCCNC(=N)N)C(=O)N[C@H](C(=O)N[C@H](C(=O)N[C@@H](CCC(N)=O)C(=O)N[C@@H](CCCNC(=N)N)C(=O)N[C@H](C(=O)N[C@@H](CCCCN)C(=O)N[C@@H](CC(=O)O)C(=O)N[C@@H](Cc1ccccc1)C(=O)N[C@@H](CC(C)C)C(=O)N[C@@H](CCCNC(=N)N)C(=O)N[C@@H](CC(N)=O)C(=O)N[C@@H](CC(C)C)C(=O)N[C@H](C(=O)N1CCC[C@H]1C(=O)N[C@@H](CCCNC(=N)N)C(=O)N[C@H](C(=O)N[C@@H](CCC(=O)O)C(=O)N[C@@H](CO)C(=O)O)[C@@H](C)O)C(C)C)[C@@H](C)CC)C(C)C)[C@@H](C)CC [CATHELICIDIN]
[1]
  MIC: 32 µg/mL (≈ 7.12 µM)
[2]
  MIC: 64 µg/mL (≈ 14.2 µM)
[3]
  MIC: 32 µg/mL (≈ 7.12 µM)
[4]
  MIC: 32 µg/mL (≈ 7.12 µM)
[5]
  TI: 25.6
[6]
  TI: 25.6
[19]
  IC90: 64 µg/mL (≈ 14.2 µM)
[9]
  Activity: Active
[10]
  Activity: Active
[13]
  TI: 25.6
[14]
  TI: 25.6
